{"source": "ChEMBL document CHEMBL1122183", "about": "“Enhanced antitumor properties of 3'-(4-morpholinyl) and 3'-(4-methoxy-1-piperidinyl) derivatives of 3'-deaminodaunorubicin” (1982)", "key": {"L1210 [1]": {"tested_on": "L1210", "assay": "Concentration of drug necessary to reduce by 50% the incorporation of tritiated thymidine in the DNA of actively growing L1210 cells", "assay_type": "functional, Mus musculus", "conditions": "read-out: ED50 (the source's name)", "in_short": "(§1)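 Actively growing L1210 cells. Drug first dissolved in Me2SO, giving 1% final Me2SO. Incorporation of [3H]thymidine into DNA and [3H]uridine into RNA measured. ED50 is the drug concentration that reduces incorporation by 50%.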"}, "L1210 [2]": {"tested_on": "L1210", "assay": "Concentration of drug necessary to reduce by 50% the incorporation of tritiated uridine in the RNA of actively growing L1210 cells.", "assay_type": "functional, Mus musculus", "conditions": "read-out: ED50 (the source's name)", "in_short": "as §1"}, "Nucleic Acid": {"tested_on": "Nucleic Acid", "assay": "Thermal denaturation temperature (Tm) of isolated calf thymus helical DNA was measured", "assay_type": "functional", "conditions": "Bos taurus", "in_short": "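Calf thymus DNA (P) 5.2 × 10^-5 M and drug 5.2 × 10^-6 M in 0.01 M phosphate buffer, pH 7, with EDTA and 5% final Me2SO. ΔTm is Tm of the DNA–drug complex minus Tm of DNA alone. Values <1 are read as insignificant binding.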"}, "Mus musculus": {"organism": "Mus musculus", "assay": "Percentage rate of O2 consumption by liver microsomes and NADPH in the presence compared to the rate in presence of doxorubicin.", "assay_type": "functional", "in_short": "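Rate of O2 consumption by liver microsomes with NADPH measured with the analogue at a single drug concentration. Expressed as a percentage of the rate obtained with doxorubicin.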"}, "P388": {"tested_on": "P388", "assay": "Antitumor efficacy at optimal dose of compound was measured against P388 leukemia in mice", "assay_type": "functional, Mus musculus", "in_short": "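Mice inoculated ip with P388 cells on day 0, then dosed on days 5, 9 and 13 across a series of doses, under NCI protocols. % T/C is the ratio of mean survival time of treated to untreated mice ×100; T/C >120 taken as active. Values are averages of two tests, or one test where only one was run.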"}}, "note": "Values joined by “and” are separate entries in the source; they are usually repeats but may differ in a detail not shown here. Equal entries are not always repeated.", "data": [{"smiles": "COc1cccc2c1C(=O)c1c(O)c3c(c(O)c1C2=O)C[C@@](O)(C(=O)CO)C[C@@H]3O[C@H]1C[C@H](N)[C@H](O)[C@H](C)O1", "note": "[DOXORUBICIN]", "values": [{"measurement": "EC50", "setting": "L1210 [1]; Mus musculus, L1210", "value": 1500, "unit": "nM"}, {"measurement": "EC50", "setting": "L1210 [2]; Mus musculus, L1210", "value": 580, "unit": "nM"}, {"measurement": "ΔTm", "setting": "Nucleic Acid", "value": 13.4, "unit": "°C"}, {"measurement": "O2 consumption", "setting": "Mus musculus", "value": 100, "unit": "%"}, {"measurement": "T/C", "setting": "P388", "value": 160, "unit": "%"}]}, {"smiles": "COc1cccc2c1C(=O)c1c(O)c3c(c(O)c1C2=O)C[C@@](O)(C(C)=O)C[C@@H]3OC1CC(NC2CCOCC2)C(O)C(C)O1", "note": "(stereo partly specified)", "values": [{"measurement": "EC50", "setting": "L1210 [1]; Mus musculus, L1210", "value": 2000, "unit": "nM"}, {"measurement": "EC50", "setting": "L1210 [2]; Mus musculus, L1210", "value": 610, "unit": "nM"}, {"measurement": "ΔTm", "setting": "Nucleic Acid", "value": 4, "unit": "°C"}, {"measurement": "O2 consumption", "setting": "Mus musculus", "value": 68, "unit": "%"}, {"measurement": "T/C", "setting": "P388", "value": 136, "unit": "%"}]}, {"smiles": "COc1cccc2c1C(=O)c1c(O)c3c(c(O)c1C2=O)C[C@@](O)(C(C)=O)C[C@@H]3OC1CC(N2CCCCC2)C(O)C(C)O1", "note": "(stereo partly specified)", "values": [{"measurement": "EC50", "setting": "L1210 [1]; Mus musculus, L1210", "value": 500, "unit": "nM"}, {"measurement": "EC50", "setting": "L1210 [2]; Mus musculus, L1210", "value": 50, "unit": "nM"}, {"measurement": "ΔTm", "setting": "Nucleic Acid", "value": 16.8, "unit": "°C"}, {"measurement": "O2 consumption", "setting": "Mus musculus", "value": 8, "unit": "%"}, {"measurement": "T/C", "setting": "P388", "value": 177, "unit": "%"}]}, {"smiles": "COc1cccc2c1C(=O)c1c(O)c3c(c(O)c1C2=O)C[C@@](O)(C(C)O)C[C@@H]3O[C@H]1C[C@H](N2CCC(OC)CC2)[C@H](O)[C@H](C)O1", "note": "(stereo partly specified)", "values": [{"measurement": "EC50", "setting": "L1210 [1]; Mus musculus, L1210", "value": 580, "unit": "nM"}, {"measurement": "EC50", "setting": "L1210 [2]; Mus musculus, L1210", "value": 80, "unit": "nM"}, {"measurement": "ΔTm", "setting": "Nucleic Acid", "value": 9.5, "unit": "°C"}, {"measurement": "O2 consumption", "setting": "Mus musculus", "value": 64, "unit": "%"}, {"measurement": "T/C", "setting": "P388", "value": 199, "unit": "%"}]}, {"smiles": "COc1cccc2c1C(=O)c1c(O)c3c(c(O)c1C2=O)C[C@@](O)(C(C)=O)C[C@@H]3OC1CC(N2CCC(OC)CC2)C(O)C(C)O1", "note": "(stereo partly specified)", "values": [{"measurement": "EC50", "setting": "L1210 [1]; Mus musculus, L1210", "value": 630, "unit": "nM"}, {"measurement": "EC50", "setting": "L1210 [2]; Mus musculus, L1210", "value": 120, "unit": "nM"}, {"measurement": "ΔTm", "setting": "Nucleic Acid", "value": 13.3, "unit": "°C"}, {"measurement": "O2 consumption", "setting": "Mus musculus", "value": 82, "unit": "%"}, {"measurement": "T/C", "setting": "P388", "value": 199, "unit": "%"}]}, {"smiles": "COc1cccc2c1C(=O)c1c(O)c3c(c(O)c1C2=O)C[C@@](O)(C(C)=O)C[C@@H]3OC1CC(NC2CCCCC2)C(O)C(C)O1", "note": "(stereo partly specified)", "values": [{"measurement": "EC50", "setting": "L1210 [1]; Mus musculus, L1210", "value": 64000, "unit": "nM"}, {"measurement": "EC50", "setting": "L1210 [2]; Mus musculus, L1210", "value": 16000, "unit": "nM"}, {"measurement": "ΔTm", "setting": "Nucleic Acid", "value": 0.7, "unit": "°C"}, {"measurement": "O2 consumption", "setting": "Mus musculus", "value": 57, "unit": "%"}]}, {"smiles": "COc1cccc2c1C(=O)c1c(O)c3c(c(O)c1C2=O)C[C@@](O)(C(C)O)C[C@@H]3O[C@H]1C[C@H](N2CCCCC2)[C@H](O)[C@H](C)O1", "note": "(stereo partly specified)", "values": [{"measurement": "EC50", "setting": "L1210 [1]; Mus musculus, L1210", "value": 620, "unit": "nM"}, {"measurement": "EC50", "setting": "L1210 [2]; Mus musculus, L1210", "value": 40, "unit": "nM"}, {"measurement": "ΔTm", "setting": "Nucleic Acid", "value": 12.9, "unit": "°C"}, {"measurement": "T/C", "setting": "P388", "value": 162, "unit": "%"}]}, {"smiles": "COc1cccc2c1C(=O)c1c(O)c3c(c(O)c1C2=O)C[C@@](O)(C(C)O)C[C@@H]3O[C@H]1C[C@H](N2CCOCC2)[C@H](O)[C@H](C)O1", "note": "(stereo partly specified)", "values": [{"measurement": "EC50", "setting": "L1210 [1]; Mus musculus, L1210", "value": 2200, "unit": "nM"}, {"measurement": "EC50", "setting": "L1210 [2]; Mus musculus, L1210", "value": 530, "unit": "nM"}, {"measurement": "ΔTm", "setting": "Nucleic Acid", "value": 4.1, "unit": "°C"}, {"measurement": "O2 consumption", "setting": "Mus musculus", "value": 29, "unit": "%"}, {"measurement": "T/C", "setting": "P388", "value": 153, "unit": "%"}]}, {"smiles": "COc1cccc2c1C(=O)c1c(O)c3c(c(O)c1C2=O)C[C@@](O)(C(C)=O)C[C@@H]3O[C@H]1C[C@H](N)[C@H](O)[C@H](C)O1", "note": "[DAUNORUBICIN]", "values": [{"measurement": "EC50", "setting": "L1210 [1]; Mus musculus, L1210", "value": 660, "unit": "nM"}, {"measurement": "EC50", "setting": "L1210 [2]; Mus musculus, L1210", "value": 330, "unit": "nM"}, {"measurement": "T/C", "setting": "P388", "value": 130, "unit": "%"}]}, {"smiles": "COc1cccc2c1C(=O)c1c(O)c3c(c(O)c1C2=O)C[C@@](O)(C(C)=O)C[C@@H]3OC1CC(N2CCOCC2)C(O)C(C)O1", "note": "(stereo partly specified)", "values": [{"measurement": "EC50", "setting": "L1210 [1]", "value": "760 nM and 340 nM"}, {"measurement": "EC50", "setting": "L1210 [2]", "value": "100 nM and 14 nM"}, {"measurement": "ΔTm", "setting": "Nucleic Acid", "value": 6.1, "unit": "°C"}, {"measurement": "O2 consumption", "setting": "Mus musculus", "value": 25, "unit": "%"}, {"measurement": "T/C", "setting": "P388", "value": 166, "unit": "%"}]}]}
